Test results as given in publication PMC12219357 (Nature Communications, 2025).
“And” between values parts separate entries of the source, which are not always exact repeats. Equal values may be shown once. “Also recorded” adds a separate entry of the source. Where a SMILES comes first, the peptide text is derived from it. The star is where a group is joined. 5FAM = O=C1OC2(c3ccc(O)cc3Oc3cc(O)ccc32)c2ccc(C(=O)*)cc21

Assays:
Assay type in all cases: in vivo, human
[1] = Pharmacokinetics after intravenous infusion
[2] = test system: adult patients with head and neck neoplasms undergoing parotidectomy or thyroidectomy
[3] = test system: adult patients with head and neck neoplasms; assay: Vital signs, physical examination and 12-lead ECG
[4] = test system: adult patients with head and neck neoplasms; assay: Clinical laboratory assessments
Outline: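 Test compound given as a single IV infusion over 30 min on Day 1, at dose tiers of 100–600 mg. Hematology, chemistry, coagulation and urinalysis were run at the preoperative visit, then repeated on Day 1 before dosing and at end of infusion. Histamine, tryptase, C3a and C5 were sampled before, during and after infusion. Further safety labs on Day 15 (±8 days) and Day 28 (+5 days). Summarized descriptively by dose.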

[5] = test system: nerves (head and neck surgery); assay: Visualization Scoring System; conditions: 500 mg
[6] = test system: nerves (head and neck surgery); assay: Quantitative image analysis of intraoperative nerve fluorescence; conditions: for Background fluorescence, mean pixel intensity (MPI): FL images
Outline: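 Paired white-light and fluorescence images taken intraoperatively through a surgical microscope with a yellow 560 fluorescence module. Analysis used the green channel of fluorescence images and 5–20 elliptical ROIs per nerve and per adjacent non-nerve tissue. After background subtraction, SBR = nerve MPI / background MPI. Statistics: Welch ANOVA, Kruskal-Wallis, Wilcoxon rank sum.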

CC(C)[C@H](NC(=O)[C@H](Cc1ccc(O)cc1)NC(=O)[C@H](Cc1ccc(O)cc1)NC(=O)[C@@H]1CCCN1C(=O)[C@H](CCC(=O)O)NC(=O)[C@H](CCC(=O)O)NC(=O)[C@H](Cc1c[nH]c2ccccc12)NC(=O)[C@@H]1CCCN1C(=O)[C@@H](NC(=O)[C@H](CCC(N)=O)NC(=O)c1ccc2c(c1)C(=O)OC21c2ccc(O)cc2Oc2cc(O)ccc21)C(C)C)C(=O)N[C@H](C(=O)N[C@@H](CCCCN)C(=O)N[C@@H](CCCCN)C(=O)N[C@@H](CO)C(=O)N[C@@H](CO)C(=O)NCC(=O)NCC(N)=O)C(C)C [bevonescein] (5FAM-QVPWEEPYYVVKKSSGG-NH2; C-terminus assumed)
Increase of mean unbound AUClast over the 6-fold increase in dose ([1]; 100 to 600 mg, bevonescein not bound to plasma or tissue proteins): 6.1 fold | Free fraction ([1]; from unbound vs total AUClast): approximately 30% | AEs greater than grade 1 attributable to the study drug ([2]; 27 patients): no adverse events greater than grade 1 | AEs assessed as possibly related to the study drug ([2]; 27 subjects, all doses, resolved without intervention): a single adverse event | Tolerability of preoperative intravenous infusion ([2]; 100-600 mg): well tolerated | Dose-limiting toxicity (DLT) ([2]; all doses 100-600 mg, single IV infusion over 30 min, 27 patients, NCI CTCAE): no dose-limiting toxicity | Changes from baseline in vital signs ([3]; all cohorts): no clinically significant or relevant differences | ECG values ([3]; all patients, 12-lead ECG): normal or non-clinically significant abnormal ECG values | Hematology, chemistry, coagulation, and urinalysis findings ([4]; all patients, as deemed by the investigators): normal ranges or not clinically significant abnormalities | Tryptase and complements C3a and C5 levels ([4]; during the study): remained stable | Improvement in nerve length with FL images, share of subjects (so in the source) [5]: 78% | Subjects with some improvement in visible nerve length ([5]; 14 subjects): 100% | Individual nerves with improvement in length measurements ([5]; n = 42/54 nerves, paired FL overlay vs WLR): 78% | SBR, FL images ([6]; 500 mg cohort (dose comparison)): 3.0 ± 1.0 | Background fluorescence, mean pixel intensity (MPI) ([6]; 500 mg cohort): 39.5 ± 17 | Signal-to-background ratio (SBR), fluorescence (FL) images ([6]; 500 mg, 54 evaluable nerves in 14 subjects, mean ± SD): 2.1 ± 0.8 and 2.08 ± 0.83 | Fluorescent SBR of nerves, early (1-3 h) versus late (3-5 h) timing cohorts ([6]; 500 mg, infusion to incision, two-sided Wilcoxon rank sum test): not statistically different; also recorded: no significant difference | Background fluorescence, mean pixel intensity (MPI) ([6]; 600 mg cohort, Welch ANOVA p < 0.01 vs 500 mg): 73.2 ± 34 | SBR, FL images ([6]; 600 mg cohort, Kruskal-Wallis p > 0.05 vs 500 mg): 2.2 ± 1.6
